As a reminder, the half-life is how long it takes for the measured level to halve.

Series [1] has as its system HT-29 colon cancer xenografts. Description: Tumor growth assay, HT-29 xenograft. The class given is in vivo, BALB/c nude mice. The following applies: dosing from day 7, sacrificed day 28, n = 6. A digest of the protocol: (§1)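 Female BALB/c nude mice, 4–5 weeks old and housed SPF, were implanted s.c. in the right flank with BGC-823 or HT-29 cells. At 100 mm3 tumours, mice were randomised into 7 groups. Arms were PBS, reference agents (80 mg/kg/7d; 5 mg/kg/7d) and test peptides at 5 mg/kg daily or every 4 days. Body weight and tumour volume were tracked; tumours were weighed at sacrifice; n = 6, mean ± SD.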

In series [2] the test system is BGC-823 gastric cancer xenografts. The experiment in a line: Tumor growth assay, BGC-823 xenograft. It counts as in vivo, BALB/c nude mice. The following applies: dosing from day 7, sacrificed day 28, n = 6. In outline:
as §1

The subject of series [3] is zebrafish embryo subintestinal vessels (SIVs). Description: Zebrafish angiogenesis model. The settings on record: yolk sac microinjection at 2 dpf, read at 3 dpf, 10 zebrafish per group analysed. The class given is in vivo. In outline:
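Transgenic zebrafish received test peptide by yolk-sac microinjection at 2 dpf, 30 embryos per group, with a positive control included. After a further 24 h, 10 embryos per group were randomly chosen. Fluorescent subintestinal vessels were imaged and SIV area was quantified by image analysis (mean ± SD, three to four independent experiments).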

The conditions of series [4]: in rabbits, estimated; cited from earlier work.
For series [5] the following is noted: in humans; cited from earlier work.
The conditions of series [6]: in rats; cited from earlier work.
The conditions of series [7]: in mice; cited from earlier work.

Read-outs that look alike come from different tables or passages of the source.

Turning to `O=P1(N(CCCl)CCCl)NCCCO1` (stereo not drawn) [CTX, Cyclophosphamide], the “inhibition rate on HT-29 xenograft” value in series [1] (80 mg/kg/7d, positive group) came to 78.02%. For the same compound, the “inhibition rate on BGC-823 xenografts” value in series [2] (80 mg/kg/7d, positive group) was 65.9%.
“Avastin: recombinant humanized monoclonal IgG1 antibody against VEGF-A”: the “inhibition rate on HT-29 xenograft” value in series [1] (5 mg/kg/7d) was 77.91%. Also, the “angiogenesis of SIV plexus in zebrafish embryos (SIV area)” value in series [3] is listed as “inhibited the angiogenesis of SIV plexus”. For the same compound, the “inhibition rate on BGC-823 xenografts” value in series [2] (5 mg/kg/7d) worked out at 79.54%.
As for Albumin, the half-life in series [4] is 133 h; in series [5], 456 h; in series [6] it was 45.6 h; in series [7], 24 h.

Source of the values: paper PMC5928873 (Theranostics, 2018).
